# “Also recorded” adds a separate entry of the source.
# Key:
# [1] = Pilot mouse pharmacokinetic study; format: in vivo, BALB/c mice; conditions: mice; for gross toxicity after single IV dose: single low-dose 10 mg/kg IV
# [2] = Tolerability of repeated daily IP injection in mice; format: in vivo; conditions: 10 sequential daily IP injections, 10 mg/kg (34 in 100% DMSO)
# In short: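 Mice got 10 sequential daily IP injections of test compound dissolved in 100% DMSO. They were monitored for clinical adverse signs.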
Structure (SMILES),gross toxicity after single IV dose [1],tolerability / adverse events after repeated daily IP injection [2],"apparent oral bioavailability (F) ([1]; PO vs IV, 10 mg/kg) [%]"
"CN(C)c1ccc2cc(-c3cc(Cl)cc(Cl)c3)c(N)nc2c1 [Compound 27, 3-[3,5-Dichlorophenyl]-N^7,N^7-dimethylquinoline-2,7-diamine]",no gross toxicity,not observed; also recorded: tolerable,
"CN(C)c1ccc2cc(-c3cn(C)c4ccccc34)c(N)nc2c1 [Compound 34, 3-[3-(N-Methylindolyl)-N^7,N^7-dimethyl]-2,7-quinolinediamine]",no gross toxicity,toxic,< 20
